The values below come from ChEMBL document CHEMBL5579886, “Selective Degradation of MLK3 by a Novel CEP1347-VHL-02 PROTAC Compound Limits the Oncogenic Potential of TNBC” (J Med Chem, 2024).

Calls of active or inactive are those of the source. The calls are words filed in the database; no cut-off is given here.

As usually defined, the DC50 is the concentration at which degradation of the target reaches its halfway point. In general, Emax refers to the size of the effect at its maximum, as opposed to the concentration needed.

The subject of assay [1] is MCF7. Put plainly: Inhibition of colony formation in human MCF7 cells harboring siMLK3 by crystal violet staining based analysis. Format: functional, cell-based. Summed up:
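MCF-7 or MDA-MB-468 seeded at 10 000 cells/well, transfected next day with MAP3K11 SMARTpool siRNA or nontargeting control siRNA; crystal violet staining 7 days after transfection. Knockdown confirmed by immunoblot.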

Assay [2] relates to MDA-MB-468. As to the kind of experiment: Inhibition of cell migration in human MDA-MB-468 cells at 1 uM incubated for 24 hrs by transwell assay. It is filed as functional, cell-based. Summed up: (§1)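 Boyden inserts, 8 μm pores: 200 000 cells in serum-free DMEM with 1 μM PROTAC or DMSO, 20% FBS DMEM below as chemoattractant, 24 h at 37 °C, 5% CO2. Migrated cells fixed, crystal violet stained and counted by image analysis; at least three repeats.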

Assay [3] concerns MDA-MB-468. Put plainly: Inhibition of colony formation in human MDA-MB-468 cells at 1 uM incubated for 15 days by crystal violet staining based analysis. Format: functional, cell-based. To be noted: time 15.0 day. The method, boiled down:
(§2)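 5000 cells per 6 cm plate in triplicate with 1 μM PROTAC or DMSO, medium changed every 5 days; colonies stained with crystal violet after 14–15 days. Three independent experiments, mean ± SD, unpaired t-test against control.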

For assay [4], the system named is MCF7. As to the kind of experiment: Growth inhibition of human MCF7 cell spheroids in hydrogel at 1 uM incubated for 10 days. It is filed as functional, cell-based. To be noted: time 10.0 day. Summed up: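 4000 cells plated on top of hydrogels and grown 10 days with 1 μM PROTAC or DMSO; spheroid formation and size scored.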
In assay [5] the test system is MCF7. As to the kind of experiment: Effect on cell cycle in human MCF7 cells at 1 uM measured after 48 hrs by PI staining based flow cytometry. It is filed as functional. The method, boiled down: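 Cells seeded at 50 000/well, exposed to 1 μM PROTAC or DMSO for 48 h, trypsinized, fixed in ice-cold methanol and held at –20 °C; next day stained with PI/RNase solution and read by flow cytometry. Two independent experiments.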

The target in assay [6] is T1, von Hippel-Lindau disease tumor suppressor/Mitogen-activated protein kinase kinase kinase 10 (Homo sapiens) (UniProt Q02779+P40337). As to the kind of experiment: PROTAC activity at VHL/MLK2 in human MDA-MB-468 cells assessed as protein degradation at 1 uM incubated for 24 hrs by immunoblot analysis. Format: cell-based. Summed up:
(§3)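 Endogenous MLK1, MLK2 or MLK4 levels in MCF-7 and MDA-MB-468 cells. Cells were grown in high-glucose DMEM with 10% FBS, seeded at 100 000 cells/well and treated the next day for 24 h, with DMSO as control. Lysis was in RIPA with protease inhibitor, followed by 10% SDS-PAGE, nitrocellulose transfer and ECL immunoblot with GAPDH or β-actin as loading control.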

Assay [7] concerns MCF7. As to the kind of experiment: Induction of apoptosis in human MCF7 cells at 1 uM measured after 48 hrs by Annexin V-FITC/PI staining based flow cytometry. It is filed as functional, cell-based. The method, boiled down:
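Cells seeded at 50 000/well, treated 48 h with 1 μM PROTAC or DMSO; cells plus supernatant stained with Alexa Fluor488 Annexin V for 30 min at room temperature in the dark, PI added 5 min before flow cytometry. At least three repeats.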

Assay [8] has as its target T2, von Hippel-Lindau disease tumor suppressor/Mitogen-activated protein kinase kinase kinase 11 (Homo sapiens, UniProt Q16584+P40337). Put plainly: PROTAC activity at VHL/DOX-inducible MLK3 (unknown origin) overexpressed in human HCC1806 cells assessed as protein degradation at 0.25 uM incubated for 24 hrs by immunoblot analysis. Format: cell-based. A general note: A western blot detects proteins with antibodies after separation by electrophoresis.
Target sequence in this assay (P40337 whole entry, looked up): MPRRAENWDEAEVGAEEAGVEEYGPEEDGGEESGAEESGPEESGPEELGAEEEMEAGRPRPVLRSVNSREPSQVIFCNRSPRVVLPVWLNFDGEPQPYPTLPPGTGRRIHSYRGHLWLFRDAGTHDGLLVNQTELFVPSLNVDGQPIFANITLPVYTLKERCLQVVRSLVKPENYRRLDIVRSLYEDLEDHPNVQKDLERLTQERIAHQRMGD
Target sequence in this assay (Q16584 whole entry, looked up): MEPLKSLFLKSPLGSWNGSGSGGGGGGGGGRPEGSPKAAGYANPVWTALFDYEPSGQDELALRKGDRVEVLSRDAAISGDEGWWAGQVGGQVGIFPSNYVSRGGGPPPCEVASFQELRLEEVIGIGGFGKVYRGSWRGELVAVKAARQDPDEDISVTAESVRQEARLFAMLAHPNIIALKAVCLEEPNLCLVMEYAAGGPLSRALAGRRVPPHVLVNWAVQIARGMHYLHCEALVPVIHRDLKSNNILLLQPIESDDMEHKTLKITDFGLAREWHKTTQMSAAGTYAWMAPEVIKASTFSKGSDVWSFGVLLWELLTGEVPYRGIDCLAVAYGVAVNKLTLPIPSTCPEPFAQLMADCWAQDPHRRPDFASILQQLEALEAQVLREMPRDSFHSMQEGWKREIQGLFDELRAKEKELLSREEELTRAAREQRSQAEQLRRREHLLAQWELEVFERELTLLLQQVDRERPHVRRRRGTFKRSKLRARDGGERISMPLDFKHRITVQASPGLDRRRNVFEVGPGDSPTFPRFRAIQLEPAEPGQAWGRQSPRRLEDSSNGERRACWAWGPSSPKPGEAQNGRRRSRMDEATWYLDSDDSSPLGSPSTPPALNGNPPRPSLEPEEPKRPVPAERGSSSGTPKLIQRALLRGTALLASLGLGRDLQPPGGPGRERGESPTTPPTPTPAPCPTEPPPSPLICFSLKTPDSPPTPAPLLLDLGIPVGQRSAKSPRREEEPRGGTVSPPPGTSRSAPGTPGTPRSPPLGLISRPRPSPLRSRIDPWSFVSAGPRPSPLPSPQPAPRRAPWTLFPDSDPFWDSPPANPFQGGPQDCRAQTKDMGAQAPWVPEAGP

Assay [9] deals with T2, von Hippel-Lindau disease tumor suppressor/Mitogen-activated protein kinase kinase kinase 11. Put plainly: PROTAC activity at VHL/MLK3 in carfilzomib-treated human MCF7 cells assessed as protein degradation at 1 uM measured after 7 hrs by immunoblot analysis. Format: cell-based. Summed up: (§4)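 MCF-7 and MDA-MB-468 cells were seeded at 100 000/well. The next day they were pretreated with 1 μM carfilzomib for 1 h, then treated with 1 μM PROTAC for 7 h, with DMSO as control. Endogenous MLK3 was measured by immunoblot of RIPA lysates.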
Target sequence in this assay (P40337 whole entry, looked up): as the sequence (P40337 whole entry, looked up) above
Target sequence in this assay (Q16584 whole entry, looked up): as the sequence (Q16584 whole entry, looked up) above

The target of assay [10] is T1, von Hippel-Lindau disease tumor suppressor/Mitogen-activated protein kinase kinase kinase 10 (Homo sapiens). Put plainly: PROTAC activity at IAP/MLK2 in human MDA-MB-468 cells assessed as protein degradation at 1 uM incubated for 24 hrs by immunoblot analysis. It is filed as cell-based. Summed up: as §3
For assay [11], the system named is MCF7. Put plainly: Inhibition of colony formation in human MCF7 cells at 1 uM incubated for 15 days by crystal violet staining based analysis. Format: functional, cell-based. To be noted: time 15.0 day. Summed up: as §2
Assay [12] addresses T2, von Hippel-Lindau disease tumor suppressor/Mitogen-activated protein kinase kinase kinase 11. As to the kind of experiment: PROTAC activity at VHL/MLK3 in human MDA-MB-468 cells assessed as protein degradation at 1 uM measured after 24 hrs by immunoblot analysis. Format: cell-based. The method, boiled down: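 MCF-7 and MDA-MB-468 cells were treated for 24 h across 0.1–5 μM, with DMSO as control. MLK3 was immunoblotted and quantified as percent remaining versus concentration, from which DC50 and Dmax were derived.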
Target sequence in this assay (P40337 whole entry, looked up): as the sequence (P40337 whole entry, looked up) above
Target sequence in this assay (Q16584 whole entry, looked up): as the sequence (Q16584 whole entry, looked up) above

The test system of assay [13] is MCF7. As to the kind of experiment: Inhibition of cell migration in human MCF7 cells at 1 uM incubated for 24 hrs by transwell assay. It is filed as functional, cell-based. The method, boiled down:
as §1

For assay [14], the target named is von Hippel-Lindau disease tumor suppressor/Mitogen-activated protein kinase kinase kinase 21 (Homo sapiens) (UniProt P40337+Q5TCX8). Put plainly: PROTAC activity at IAP/MLK4 in human MCF7 cells assessed as protein degradation at 1 uM incubated for 24 hrs by immunoblot analysis. Format: cell-based. The method, boiled down: as §3
Sequence of von Hippel-Lindau disease tumor suppressor/Mitogen-activated protein kinase kinase kinase 21 (Homo sapiens) (P40337 whole entry, looked up): as the sequence (P40337 whole entry, looked up) above
Sequence of von Hippel-Lindau disease tumor suppressor/Mitogen-activated protein kinase kinase kinase 21 (Homo sapiens) (Q5TCX8 whole entry, looked up): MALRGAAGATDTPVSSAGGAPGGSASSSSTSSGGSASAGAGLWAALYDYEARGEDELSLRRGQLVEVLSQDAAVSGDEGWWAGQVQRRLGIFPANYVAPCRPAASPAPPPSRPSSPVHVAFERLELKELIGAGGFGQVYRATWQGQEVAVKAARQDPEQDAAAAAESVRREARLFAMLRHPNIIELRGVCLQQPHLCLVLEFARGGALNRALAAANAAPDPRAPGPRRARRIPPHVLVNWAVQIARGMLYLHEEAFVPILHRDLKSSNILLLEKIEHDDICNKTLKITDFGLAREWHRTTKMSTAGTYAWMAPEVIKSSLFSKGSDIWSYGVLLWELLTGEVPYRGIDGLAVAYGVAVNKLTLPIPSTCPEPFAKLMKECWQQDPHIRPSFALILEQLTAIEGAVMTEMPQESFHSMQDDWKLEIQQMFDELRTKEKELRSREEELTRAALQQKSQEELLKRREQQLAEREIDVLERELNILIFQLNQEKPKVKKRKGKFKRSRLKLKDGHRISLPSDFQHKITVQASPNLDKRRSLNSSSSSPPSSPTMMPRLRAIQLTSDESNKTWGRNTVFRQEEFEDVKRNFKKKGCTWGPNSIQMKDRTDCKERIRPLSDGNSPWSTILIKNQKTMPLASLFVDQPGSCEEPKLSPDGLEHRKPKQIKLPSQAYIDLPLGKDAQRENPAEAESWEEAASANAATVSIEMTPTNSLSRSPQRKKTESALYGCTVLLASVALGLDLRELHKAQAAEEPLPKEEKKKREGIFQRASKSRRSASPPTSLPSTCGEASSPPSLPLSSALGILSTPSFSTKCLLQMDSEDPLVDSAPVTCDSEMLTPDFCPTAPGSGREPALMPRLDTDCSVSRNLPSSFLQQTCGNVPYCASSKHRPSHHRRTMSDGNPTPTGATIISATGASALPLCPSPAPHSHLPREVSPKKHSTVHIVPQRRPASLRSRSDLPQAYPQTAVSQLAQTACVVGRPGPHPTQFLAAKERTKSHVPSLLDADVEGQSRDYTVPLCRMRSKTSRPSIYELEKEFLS
Assay [15] concerns MDA-MB-468. Put plainly: Effect on MLK3 mRNA level in human MDA-MB-468 cells at 1 uM measured after 24 hrs by RT-qPCR analysis. Format: functional, cell-based. Summed up:
(§5)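 Total RNA extracted from MCF-7 and MDA-MB-468 cells 24 h after PROTAC treatment, purity and concentration checked spectrophotometrically, reverse transcribed to cDNA and MLK3 transcript quantified by RT-qPCR.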
For orientation: In qPCR the cycle at which signal appears reflects the starting amount.

For assay [16], the target named is T2, von Hippel-Lindau disease tumor suppressor/Mitogen-activated protein kinase kinase kinase 11. As to the kind of experiment: PROTAC activity at VHL/MLK3 in carfilzomib-treated human MDA-MB-468 cells assessed as protein degradation at 1 uM measured after 7 hrs by immunoblot analysis. It is filed as cell-based. The method, boiled down:
as §4
Target sequence in this assay (P40337 whole entry, looked up): as the sequence (P40337 whole entry, looked up) above
Target sequence in this assay (Q16584 whole entry, looked up): as the sequence (Q16584 whole entry, looked up) above

The target is the same in assay [17]. As to the kind of experiment: PROTAC activity at VHL/MLK3 in human MDA-MB-468 cells assessed as decrease in JNK pathway at 1 uM measured after 24 hrs by immunoblot analysis. Format: cell-based.
Target sequence in this assay (P40337 whole entry, looked up): as the sequence (P40337 whole entry, looked up) above
Target sequence in this assay (Q16584 whole entry, looked up): as the sequence (Q16584 whole entry, looked up) above
Assay [18] has the same target. Put plainly: PROTAC activity at VHL/MLK3 in human MDA-MB-468 cells assessed as protein degradation measured after 24 hrs by Western blot analysis. It is filed as cell-based. Summed up: (§6)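 Endogenous MLK3: cells seeded at 100 000/well, treated next day for 24 h with PROTAC at 0.1–5 μM, DMSO control; immunoblot with GAPDH or β-actin loading control. Remaining MLK3 percentage plotted against concentration to derive DC50 and Dmax.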
Target sequence in this assay (Q16584 whole entry): as the sequence (Q16584 whole entry, looked up) above
Target sequence in this assay (P40337 whole entry): as the sequence (P40337 whole entry, looked up) above

Assay [19] has as its target T1, von Hippel-Lindau disease tumor suppressor/Mitogen-activated protein kinase kinase kinase 10 (Homo sapiens). Put plainly: PROTAC activity at IAP/MLK2 in human MCF7 cells assessed as protein degradation at 1 uM incubated for 24 hrs by immunoblot analysis. It is filed as cell-based. Summed up: as §3
The subject of assay [20] is MCF7. As to the kind of experiment: Effect on ERK pathway in human MCF7 cells at 1 uM measured after 24 hrs by immunoblot analysis. Format: functional, cell-based.
Assay [21] addresses T2, von Hippel-Lindau disease tumor suppressor/Mitogen-activated protein kinase kinase kinase 11. Put plainly: PROTAC activity at VHL/MLK3 in human MCF7 cells assessed as protein degradation at 0.1 to 5 uM measured after 24 hrs by Western blot analysis relative to control. It is filed as cell-based. To be noted: dose 0.1-5 µM. Summed up: as §6
Target sequence in this assay (P40337 whole entry, looked up): as above
Target sequence in this assay (Q16584 whole entry, looked up): as the sequence (Q16584 whole entry, looked up) above
Assay [22] deals with MCF7. As to the kind of experiment: Effect on MLK3 mRNA level in human MCF7 cells at 1 uM measured after 24 hrs by RT-qPCR analysis. It is filed as functional, cell-based. Summed up: as §5

T1 sequence (P40337 whole entry, looked up): as the sequence (P40337 whole entry, looked up) above
T1 sequence (Q02779 whole entry, looked up): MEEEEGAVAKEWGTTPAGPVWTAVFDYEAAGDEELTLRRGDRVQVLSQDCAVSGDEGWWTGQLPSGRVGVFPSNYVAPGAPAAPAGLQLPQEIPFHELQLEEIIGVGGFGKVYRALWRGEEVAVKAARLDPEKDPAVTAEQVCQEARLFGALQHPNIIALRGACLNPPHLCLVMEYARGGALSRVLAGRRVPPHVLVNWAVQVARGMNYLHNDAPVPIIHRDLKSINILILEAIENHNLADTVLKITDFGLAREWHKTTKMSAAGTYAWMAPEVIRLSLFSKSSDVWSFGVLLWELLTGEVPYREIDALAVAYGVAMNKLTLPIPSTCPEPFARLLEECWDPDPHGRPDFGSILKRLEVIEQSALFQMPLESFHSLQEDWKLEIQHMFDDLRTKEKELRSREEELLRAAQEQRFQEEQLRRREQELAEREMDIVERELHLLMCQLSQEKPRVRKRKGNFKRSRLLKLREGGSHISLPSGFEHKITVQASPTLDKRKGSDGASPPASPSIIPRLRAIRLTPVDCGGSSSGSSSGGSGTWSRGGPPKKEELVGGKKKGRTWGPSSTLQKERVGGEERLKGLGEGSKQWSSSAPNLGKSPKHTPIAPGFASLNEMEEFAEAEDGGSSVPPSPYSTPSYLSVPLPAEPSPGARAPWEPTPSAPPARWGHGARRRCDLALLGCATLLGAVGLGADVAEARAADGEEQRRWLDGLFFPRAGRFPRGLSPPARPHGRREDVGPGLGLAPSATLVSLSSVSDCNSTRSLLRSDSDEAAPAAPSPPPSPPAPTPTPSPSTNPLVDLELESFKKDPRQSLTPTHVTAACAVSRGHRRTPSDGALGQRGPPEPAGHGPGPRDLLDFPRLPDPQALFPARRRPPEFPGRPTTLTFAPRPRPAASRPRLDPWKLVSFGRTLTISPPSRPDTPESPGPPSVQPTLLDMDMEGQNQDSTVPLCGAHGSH

On to `CCSCc1ccc2c(c1)c1c3c(c4c5cc(CSCC)ccc5n5c4c1n2[C@H]1C[C@](O)(C(=O)NCCOCCOCCOCC(=O)N[C@H](C(=O)N2C[C@H](O)C[C@H]2C(=O)N[C@@H](C)c2ccc(-c4scnc4C)cc2)C(C)(C)C)[C@]5(C)O1)CNC3=O`, for which the inhibition result with MCF7 [1], in the assay with MCF7 [11] and in the assay on MCF7 [13] was “inactive” in each case. Also, the inhibition entry with MDA-MB-468 [2] and in the assay with MDA-MB-468 [3] was “Active” throughout. Moreover, the “growth inhibition (GI)” value with MCF7 [4] was “inactive”. The result (in the assay on MCF7 [5]; in [6]; in the assay on MCF7 [7]; in assay [9]; in assay [10]; in [14]) was inactive. Besides, the outcome (with MDA-MB-468 [15]; in assay [16]; in [19]; with MCF7 [20]; with MCF7 [22]) was inactive. Besides, the result in assay [8], in assay [12] and in assay [17] was Active. Moreover, the DC50 in [18] was determined as 300 nM. Besides, in assay [21], the maximal response (Emax) was determined as 77%.
